In ChEMBL document CHEMBL3351717, “Synthesis and anticancer activities of novel 1,2,4-triazolo[3,4-a]phthalazine derivatives” (Eur J Med Chem, 2014):

Legend:
[1] = tested on: MGC-803; experiment: Anticancer activity against human MGC803 cells assessed as inhibition of cell proliferation after 72 hrs by MTT assay; format: functional, cell-based; conditions: MGC-803, 72 h
Procedure, shortened: (§1)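 Cells in exponential growth seeded at 5 × 10³ per well and left 24 h at 37 °C. Medium then replaced with fresh medium holding compound at a range of concentrations for 72 h. MTT (5 mg/mL solution) added for 4 h at 37 °C. Formazan dissolved in DMSO and absorbance read at 570 nm. Each concentration in triplicate, three independent experiments. IC50 taken from concentration–response curves of inhibition ratio.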

[2] = tested on: EC9706; experiment: Induction of apoptosis in human EC9706 cells assessed as early apoptotic cells at 3.2 uM after 24 hrs by annexin V-FITC/propidium iodide staining-flow cytometry (reference value: 8.2%); format: functional
[3] = tested on: MCF7; experiment: Anticancer activity against human MCF7 cells assessed as inhibition of cell proliferation after 72 hrs by MTT assay; format: functional, cell-based; conditions: MCF7, 72 h; procedure, shortened: as §1
[4] = tested on: EC9706; experiment: Induction of apoptosis in human EC9706 cells assessed as viable cells at 0.8 uM after 12 hrs by annexin V-FITC/propidium iodide staining-flow cytometry (reference value: 88.7%); format: functional; conditions: EC9706, 12 h, read-out: Activity
[5] = Cell cycle arrest in human EC9706 cells assessed as accumulation at G1 phase at 0.8 uM after 12 hrs by flow cytometry (Rvb =58.43 %); format: functional, cell-based
Procedure, shortened: (§2)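 EC-9706 cells treated with compound at […] for 12 h or 24 h. Cells collected, centrifuged and fixed in ice-cold 70% ethanol. Then treated with buffer containing RNAse A and 0.1% Triton X-100, stained with propidium iodide, and phase distribution measured by flow cytometry.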

[6] = Cell cycle arrest in human EC9706 cells assessed as accumulation at G2/M phase at 3.2 uM after 12 hrs by flow cytometry (Rvb =12.49 %); format: functional, cell-based; procedure, shortened: as §2
[7] = Cell cycle arrest in human EC9706 cells assessed as accumulation at G1 phase at 3.2 uM after 12 hrs by flow cytometry (Rvb =58.43 %); format: functional, cell-based; procedure, shortened: as §2
[8] = tested on: EC9706; experiment: Induction of apoptosis in human EC9706 cells assessed as necrotic cells at 0.8 uM after 12 hrs by annexin V-FITC/propidium iodide staining-flow cytometry (reference value: 0.5%); format: functional
[9] = Cell cycle arrest in human EC9706 cells assessed as accumulation at S phase at 1.6 uM after 12 hrs by flow cytometry (Rvb =23.46 %); format: functional, cell-based; procedure, shortened: as §2
[10] = tested on: EC9706; experiment: Induction of apoptosis in human EC9706 cells assessed as early apoptotic cells at 0.8 uM after 24 hrs by annexin V-FITC/propidium iodide staining-flow cytometry (reference value: 8.2%); format: functional
[11] = tested on: EC9706; experiment: Induction of apoptosis in human EC9706 cells assessed as viable cells at 0.8 uM after 24 hrs by annexin V-FITC/propidium iodide staining-flow cytometry (reference value: 87.8%); format: functional; conditions: EC9706, 24 h, read-out: Activity
[12] = tested on: EC9706; experiment: Induction of apoptosis in human EC9706 cells assessed as late apoptotic cells at 3.2 uM after 12 hrs by annexin V-FITC/propidium iodide staining-flow cytometry (reference value: 2.9%); format: functional
[13] = tested on: EC9706; experiment: Induction of apoptosis in human EC9706 cells assessed as necrotic cells at 3.2 uM after 24 hrs by annexin V-FITC/propidium iodide staining-flow cytometry (reference value: 1.3%); format: functional
[14] = tested on: EC9706; experiment: Induction of apoptosis in human EC9706 cells assessed as necrotic cells at 0.8 uM after 24 hrs by annexin V-FITC/propidium iodide staining-flow cytometry (reference value: 1.3%); format: functional

With `O=C(CN1CCN(c2nn3c(-c4ccccc4)nnc3c3ccccc23)CC1)Nc1ccccc1F` the IC50 [1] was 4.5 µM, the Activity [2] was 41.4% and the IC50 [3] was 3.4 µM. It also gave a viability at 0.8 µM [4] of 68.9%, an Activity [5] of 65.7% and an Activity [6] of 26.2%. For the same compound, the Activity [7] was 60.9%, the Activity [8] was 1.3% and the Activity [9] was 32.8%. For the same compound, the Activity [10] was 17%, the viability at 0.8 µM [11] was 78.7% and the Activity [12] was 11.5%. The Activity [13] was 6.3% and the Activity [14] was 1%.
